18 compounds from ChEMBL document CHEMBL4004793, “Spoxazomicin D and Oxachelin C, Potent Neuroprotective Carboxamides from the Appalachian Coal Fire-Associated Isolate Streptomyces sp. RM-14-6” (J Nat Prod, 2017) can be followed below.

The subject of test [1] is Staphylococcus aureus. Description: Antibacterial activity against Staphylococcus aureus ATCC 6538 up to 60 uM after 16 to 48 hrs. In kind it is functional. Summed up:
(§1)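 MIC determined after 16−48 h incubation, in triplicate, following earlier published protocols; kanamycin and ampicillin as positive controls for bacteria, amphotericin B for S. cerevisiae. S. aureus, S. enterica and S. cerevisiae strains from ATCC.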

In test [2] the test system is Micrococcus luteus. Description: Antibacterial activity against Micrococcus luteus NRRL B-287 up to 60 uM after 16 to 48 hrs. The class given is functional. Summed up:
as §1

Another test deals with Escherichia coli. Put plainly: Antibacterial activity against Escherichia coli NRRL B-3708 up to 60 uM after 16 to 48 hrs. The class given is functional. Summed up:
as §1

Test [3] relates to Salmonella enterica. Description: Antibacterial activity against Salmonella enterica ATCC 10708 up to 60 uM after 16 to 48 hrs. In kind it is functional. Summed up:
as §1

The test system of test [4] is Saccharomyces cerevisiae. Description: Antifungal activity against Saccharomyces cerevisiae ATCC 204508 up to 60 uM after 16 to 48 hrs. In kind it is functional. The method, boiled down:
as §1

Test [5] has as its system A549. Description: Cytotoxicity against human A549 cells assessed as decrease in cell viability up to 20 uM after 48 hrs by resazurin assay. The class given is functional, cell-based. The method, boiled down: (§2)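 A549 non-small-cell lung cells from ATCC, run in triplicate following earlier published protocols; actinomycin D as positive control.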
Test [6] relates to Hippocampal neurone. Description: Neuroprotective activity against EtOH-induced damage in Sprague-Dawley rat hippocampal neuron at 0.01 uM after 48 hrs by propidium iodide uptake assay. In kind it is functional, cell-based. The method, boiled down: (§3)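 Organotypic hippocampal slices from 8-day-old Sprague−Dawley rats in medium with 3.74 μM propidium iodide, with or without 100 mM EtOH plus test agent at varied concentrations, 48 h. Slices then imaged for propidium iodide uptake intensity as a marker of cell damage; post hoc statistical comparison vs control and vs EtOH.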

The subject of test [7] is Hippocampal neurone. Description: Neuroprotective activity against EtOH-induced damage in Sprague-Dawley rat hippocampal neuron after 48 hrs by propidium iodide uptake assay. In kind it is functional, cell-based. Summed up:
as §3

The subject of test [8] is A549. Description: Cytotoxicity against human A549 cells assessed as decrease in cell viability after 48 hrs by resazurin assay. In kind it is functional, cell-based. The method, boiled down:
as §2
For orientation: Resazurin is reduced to fluorescent resorufin, in cell work by metabolically active cells.

Test [9] concerns Staphylococcus aureus. Put plainly: Antibacterial activity against Staphylococcus aureus ATCC 6538 after 16 to 48 hrs. The class given is functional. The method, boiled down: as §1
The test system of test [10] is Micrococcus luteus. Put plainly: Antibacterial activity against Micrococcus luteus NRRL B-287 after 16 to 48 hrs. The class given is functional. Summed up: as §1
Test [11] concerns Salmonella enterica. Description: Antibacterial activity against Salmonella enterica ATCC 10708 after 16 to 48 hrs. In kind it is functional. Summed up: as §1
The test system of test [12] is Saccharomyces cerevisiae. Description: Antifungal activity against Saccharomyces cerevisiae ATCC 204508 after 16 to 48 hrs. The class given is functional. The method, boiled down: as §1
The subject of another test is HEK293. Put plainly: Modulation of unfolded protein response in HEK293 cells after 48 hrs by ASGR-Cluc secretion assay. The settings on record: Homo sapiens.
Test [13] concerns Hippocampal neurone. Description: Neuroprotective activity against EtOH-induced damage in Sprague-Dawley rat hippocampal neuron at 0.01 to 0.10 uM after 48 hrs by propidium iodide uptake assay. In kind it is functional, cell-based. The method, boiled down:
as §3

What is called pIC50 is −log10 of the IC50, conventionally taken in molar units. For orientation: MIC means the lowest concentration that inhibits growth of the organism. As a reminder, the pEC50 is the EC50 on a negative log10 scale, so that one unit is a factor of ten.

The structures appear in SMILES notation. pEC50, pIC50: −log10 of the molar value. In brackets after ≈: the same amount, converted by molar mass. Activity calls are given as the source filed them. The rule behind the calls is not given here.

As for `O=C(NC(CO)CO)c1ccccc1O`, the outcome in the test on Staphylococcus aureus [1], in the test with Micrococcus luteus [2], with Escherichia coli, in the test on Salmonella enterica [3], with Saccharomyces cerevisiae [4] and in the test on A549 [5] was inactive.

As to `NC(=O)[C@@H]1COC(c2ccccc2O)=N1`, the result with Hippocampal neurone [6] was Active. In addition, the result in the test with Staphylococcus aureus [1], in the test with Micrococcus luteus [2], with Escherichia coli, in the test on Salmonella enterica [3], with Saccharomyces cerevisiae [4] and in the test on A549 [5] was inactive.

For `CC(=O)NCCc1ccc(O)cc1`, the result in the test on Staphylococcus aureus [1], in the test with Micrococcus luteus [2], in the test on Escherichia coli, in the test with Salmonella enterica [3], with Saccharomyces cerevisiae [4] and in the test on A549 [5] was inactive.

On to `C[C@H](CO)NC(=O)c1ccccc1O`, for which the outcome in the test on Staphylococcus aureus [1], in the test on Micrococcus luteus [2], in the test on Escherichia coli, with Salmonella enterica [3], in the test with Saccharomyces cerevisiae [4] and with A549 [5] was inactive.

Take `NC(=O)c1ccc[nH]1`: the result in the test on Staphylococcus aureus [1], in the test on Micrococcus luteus [2], with Escherichia coli, in the test with Salmonella enterica [3], with Saccharomyces cerevisiae [4] and in the test on A549 [5] was inactive.

Consider `NC(=O)c1ccccc1O`, for which the result with Staphylococcus aureus [1], in the test with Micrococcus luteus [2], in the test on Escherichia coli, with Salmonella enterica [3], in the test on Saccharomyces cerevisiae [4] and in the test on A549 [5] was inactive.

As for `C[C@@H](CO)NC(=O)c1ccccc1O`, the outcome in the test on Staphylococcus aureus [1], with Micrococcus luteus [2], in the test with Escherichia coli, in the test with Salmonella enterica [3], with Saccharomyces cerevisiae [4] and in the test with A549 [5] was inactive.

As for `O=CN(O)CCC[C@@H](NC(=O)[C@H](CO)NC(=O)[C@@H]1COC(c2ccccc2O)=N1)C(=O)NCCC(=O)N[C@@H]1CCCN(O)C1=O`, the outcome with Hippocampal neurone [7], with Staphylococcus aureus [1], in the test with Micrococcus luteus [2], in the test with Escherichia coli, with Salmonella enterica [3] and in the test on Saccharomyces cerevisiae [4] was inactive. Also, in the test with A549 [5], the result was inactive.

In the case of `O=CN(O)CCC[C@@H](NC(=O)[C@H](CO)NC(=O)[C@H](CO)NC(=O)c1ccccc1O)C(=O)NCCC(=O)N[C@@H]1CCCN(O)C1=O`, the result in the test on Hippocampal neurone [7], in the test on Staphylococcus aureus [1], in the test with Micrococcus luteus [2], in the test with Escherichia coli, in the test with Salmonella enterica [3] and with Saccharomyces cerevisiae [4] was inactive. Also, the outcome in the test with A549 [5] was inactive.

For `CO[C@H]1CC[C@H](O[C@@H]2C[C@@H]([C@@H](C)/C=C(\C)C(=O)[C@H](C)C[C@H](C)C(=O)[O-])O[C@@]3(CC[C@@](C)([C@H]4CC[C@@H](C)[C@@]5(O[C@@H]([C@H]6O[C@@](O)(CO)[C@H](C)C[C@@H]6C)C[C@@H]5C)O4)O3)[C@@H]2C)O[C@@H]1C.[Na+]`, in the test on A549 [8] (a549), the negative-log IC50 (pIC50) is 5.72. Further, the MIC in the test on Staphylococcus aureus [9] lay within 0.1 to 3 µM; with Micrococcus luteus [10] it was 0.1 to 3 µM; against Salmonella enterica [11], 0.1 to 3 µM; in the test with Saccharomyces cerevisiae [12] (Saccharomyces cerevisiae, ATCC 204508, read-out: MIC) it was 0.1 to 3 µM. In the test on HEK293, this compound showed a negative-log EC50 (pEC50) of 6.96.

On to `CO[C@H]1CC[C@H](O[C@@H]2C[C@@H]([C@@H](C)/C=C(\C)C(=O)[C@H](C)C[C@H](C)C(=O)O)O[C@@]3(CC[C@@](C)([C@H]4CC[C@@H](C)[C@@]5(O[C@@H]([C@H]6O[C@@](O)(CO)[C@H](C)C[C@@H]6C)C[C@@H]5C)O4)O3)[C@@H]2C)O[C@@H]1C`, for which, in the test on A549 [8] (Homo sapiens, A549, 48 h), the pIC50 is 5.92. Besides, the minimum inhibitory concentration (MIC) with Staphylococcus aureus [9] (Staphylococcus aureus, ATCC 6538, read-out: MIC) fell in the range of 0.1 to 3 µM (≈ 0.0851 to 2.55 µg/mL); with Micrococcus luteus [10] (Micrococcus luteus, NRRL B-287, read-out: MIC), 0.1 to 3 µM (≈ 0.0851 to 2.55 µg/mL); with Salmonella enterica [11] (Salmonella enterica, ATCC 10708, read-out: MIC), 0.1 to 3 µM (≈ 0.0851 to 2.55 µg/mL); in the test with Saccharomyces cerevisiae [12] it was 0.1 to 3 µM. This compound also gave a pEC50 in the test on HEK293 of 7.42.

With `OC[C@@H]1COC(c2ccccc2O)=N1`, the outcome in the test on Hippocampal neurone [7], in the test with Staphylococcus aureus [1], with Micrococcus luteus [2], with Escherichia coli, in the test with Salmonella enterica [3] and with Saccharomyces cerevisiae [4] was inactive. In addition, the outcome with A549 [5] was inactive.

`NC(=O)Cc1ccccc1`: the result with Staphylococcus aureus [1], in the test on Micrococcus luteus [2], with Escherichia coli, in the test on Salmonella enterica [3], in the test on Saccharomyces cerevisiae [4] and in the test with A549 [5] was inactive.

Regarding `COC(=O)C1COC(c2ccccc2O)=N1` (configuration not stated), the result with Staphylococcus aureus [1], in the test on Micrococcus luteus [2], with Escherichia coli, with Salmonella enterica [3], in the test with Saccharomyces cerevisiae [4] and in the test with A549 [5] was inactive.

As to `CC(C)C[C@@H]1NC(=O)[C@H]2C[C@@H](O)CN2C1=O`, the outcome in the test on Staphylococcus aureus [1], in the test with Micrococcus luteus [2], in the test with Escherichia coli, with Salmonella enterica [3], with Saccharomyces cerevisiae [4] and in the test with A549 [5] was inactive.

On to `N[C@@H](COC(=O)c1ccccc1O)C(=O)N[C@@H](CO)C(=O)N[C@H](CCCN(O)C=O)C(=O)NCCC(=O)N[C@@H]1CCCN(O)C1=O`, for which the result with Hippocampal neurone [13] was Active. Moreover, the outcome in the test with Staphylococcus aureus [1], with Micrococcus luteus [2], in the test with Escherichia coli, in the test with Salmonella enterica [3], in the test with Saccharomyces cerevisiae [4] and with A549 [5] was inactive.

In the case of `CC1=CC(=O)C[C@]2(C)CC[C@@H](C(C)(C)O)C[C@@H]12`, the result in the test on Staphylococcus aureus [1], in the test with Micrococcus luteus [2], in the test with Escherichia coli, in the test with Salmonella enterica [3] and in the test with Saccharomyces cerevisiae [4] was inactive.

For `CNc1ccc(C(N)=O)cc1`, the outcome in the test on Staphylococcus aureus [1], in the test with Micrococcus luteus [2], in the test with Escherichia coli, in the test with Salmonella enterica [3], in the test with Saccharomyces cerevisiae [4] and in the test on A549 [5] was inactive.
